The subject of data set [1] is HCT-116. The data set is described as follows: Antiproliferative activity against human HCT-116 cells assessed as inhibition of cell viability measured after 72 hrs by MTT assay. As to conditions: HCT-116, 72 h. In kind it is functional, cell-based. In outline:
(§1)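 Cells kept at 37 °C, 5% CO₂ in RPMI 1640, L-15 or DMEM with 10% FBS and 1% penicillin-streptomycin. Plated at 2-4 × 10³ cells/well and dosed 24 h after plating. After 72 h exposure, MTT added for 2-4 h at 37 °C. Formazan dissolved in DMSO, absorbance read at 570 nm. IC50 is the mean of at least three independent experiments.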
(Tetrazolium assays rely on reduction of a dye to a coloured formazan, in cell work by metabolically active cells.)

The subject of data set [2] is SW-620. The data set is described as follows: Antiproliferative activity against human SW-620 cells assessed as inhibition of cell viability measured after 72 hrs by MTT assay. It is filed as functional, cell-based. As to conditions: SW-620, 72 h. The essentials: as §1
Data set [3] relates to HT-29. The data set is described as follows: Antiproliferative activity against human HT-29 cells assessed as inhibition of cell viability measured after 72 hrs by MTT assay. The conditions noted are these: HT-29, 72 h. It is filed as functional, cell-based. In outline: as §1
Data set [4] has as its system HCT-15. The data set is described as follows: Antiproliferative activity against human HCT-15 cells assessed as inhibition of cell viability measured after 72 hrs by MTT assay. In kind it is functional, cell-based. The conditions noted are these: HCT-15, 72 h. In outline:
as §1

Data set [5] has as its system DLD-1. In words: Antiproliferative activity against human DLD-1 cells assessed as inhibition of cell viability measured after 72 hrs by MTT assay. In kind it is functional, cell-based. As to conditions: DLD-1, 72 h. The essentials: as §1
Data set [6] is described as follows: Toxicity in Balb/c mouse xenografted with human HT-29 cells assessed as reduction in body weight at 30 mg/kg, po administered via gavage measured after 10 days. As to conditions: in vivo, 240 h, time 10 day. In kind it is organism-based. In outline: (§2)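 Female BALB/c nude mice, 6–7 weeks old, injected subcutaneously with 8×10^6 HT29 cells. At about 100 mm³ average tumour volume, mice were randomised into groups (n=5). Dosing was daily oral gavage for 30 days in 10% DMSO/1% Tween-80/saline, with a vehicle group. Tumour size (calipers; 0.5 × shortest diameter² × longest diameter) and body weight were recorded every two days.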
(In general: Xenograft models place foreign cells or tissue in a host animal.)

Data set [7] deals with L02. In words: Cytotoxicity against human L02 cells assessed as inhibition of cell viability at 0.625 to 40 uM measured after 72 hrs by MTT assay. In kind it is cell-based. As to conditions: l02, 72 h, dose 0.625-40 µM. In outline: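 Cells were grown at 37 °C, 5% CO2, in medium with 10% FBS, and seeded at 2–4×10^3 cells/well. Compound was added 24 h after plating and left for 72 h. MTT (5 mg/mL stock) was then added for 2–4 h at 37 °C, formazan was dissolved in DMSO, and absorbance read at 570 nm. Values are means of at least three independent experiments.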

Data set [8] relates to HT-29. The data set is described as follows: Antitumour activity against human HT-29 cells xenografted in Balb/c mouse assessed as inhibition of tumour growth at 30 mg/kg, po administered via gavage for 30 days and measured every 2 days by vernier caliper analysis. It is filed as functional, organism-based. The conditions noted are these: time 30.0 day. In outline:
as §2

Data set [9] is described as follows: Inhibition of dimerization of N-terminal His6-tagged human c-Myc bHLHZip domain (353 to 439 residues)/Max(151 residues) (unknown origin) expressed in Escherichia coli BL21DE3 measured after 1 hr by ELISA. The essentials:
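Myc bHLHZip (5.5 μg/well) was coated at 4 °C for 24 h in PBS pH 7.0 buffer (EDTA, KCl, MgCl2, glycerol, NP40, DTT), then blocked with 3% BSA for 2 h at 37 °C. Detection used rabbit anti-c-Myc, HRP anti-rabbit and TMB, read at 450 nm.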
(In an ELISA, binding on a coated surface is turned into a signal by an enzyme label.)

For data set [10], the species on record is Homo sapiens. In words: Inhibition of dimerization of N-terminal His6-tagged human c-Myc bHLHZip domain (353 to 439 residues)/Max(151 residues) (unknown origin) expressed in Escherichia coli BL21DE3 assessed as inhibition of c-Myc/Max/DNA complex formation at 20 uM preincubated with c-Myc/Max for 1.5 hrs followed by incubation with DNA oligo for 0.5 hrs by EMSA analysis relative to control. The conditions noted are these: time 2.0 hrs. In outline: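 Gel-shift used His-tagged Myc/Max complex (50 nM) with a biotinylated E-box duplex oligo (50 nM). Buffer was PBS pH 7.0 with 10 mM EDTA, 500 mM KCl, 30 mM MgCl2, 5% glycerol, 0.1% NP40, 1.5 mM DTT and 10% DMSO. Protein was preincubated with compound at 20 μM for 1.5 h at room temperature, then DNA was added for 0.5 h. Inhibition is relative to DMSO; three independent experiments.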

From ChEMBL document CHEMBL4765310, “Discovery of 4-(3,5-dimethoxy-4-(((4-methoxyphenethyl)amino)methyl)phenoxy)-N-phenylaniline as a novel c-myc inhibitor against colorectal cancer in vitro and in vivo” (Eur J Med Chem, 2020) come the findings set out here.

Calls of active or inactive are those of the source. No cut-off for these calls is given here. Some results are limits rather than exact numbers.

For `O=c1[nH]cc(F)c(=O)[nH]1` [FLUOROURACIL], the IC50 (in general, the concentration that inhibits the measured activity by half) turned out to be 12.3 µM in [1]; 15.3 µM in data set [2]; 13.4 µM in data set [3]; 10.9 µM in data set [4]; 11.4 µM in [5]. For the same compound, the Activity result in data set [6] and in data set [7] was “Toxic” each time. In data set [8], the outcome was Active.
Take `CCN1CCN(Cc2c(OC)cc(Oc3cccc(Nc4ccccc4)c3)cc2OC)CC1`: the IC50 in data set [1] is greater than 20 µM; in data set [2], greater than 20 µM; in [3] it was greater than 20 µM; in [4] it was 5.09 µM; in [5] it was greater than 20 µM; in data set [9], greater than 150 µM. Also, the inhibition – broadly, the relative decrease from the control value, in per cent – in data set [10] worked out at 8.9%.
For `COc1cc(Oc2cccc(Nc3ccccc3)c2)cc(OC)c1CN(C)C`, the IC50 was 12.9 µM in data set [1]; greater than 20 µM in data set [2]; greater than 20 µM in data set [3]; 15.6 µM in data set [4]; greater than 20 µM in [5]; greater than 150 µM in data set [9]. Besides, in data set [10], the inhibition turned out to be 3.2%.
`COc1cc(Oc2cccc(Nc3ccccc3)c2)cc(OC)c1CNC12CC3CC(CC(C3)C1)C2`: the IC50 was greater than 20 µM in data set [1]; greater than 20 µM in data set [2]; 3.53 µM in data set [3]; 6.51 µM in data set [4]; 7.37 µM in [5]; 147 µM in [9]. For the same compound, the inhibition in data set [10] turned out to be 12.6%.
Take `COc1cc(Oc2cccc(Nc3ccccc3)c2)cc(OC)c1CNCCc1ccc(Cl)cc1`: the IC50 in data set [1] came out at 5.4 µM; in data set [2], 10 µM; in data set [3] it was 2.82 µM; in data set [4], 3.76 µM; in [5], 3.4 µM; in data set [9] it was 92 µM. Also, the inhibition in [10] was 43.7%.
On to `COc1cc(Oc2cccc(Nc3ccccc3)c2)cc(OC)c1CNCc1ccc(C)cc1`, for which the IC50 in [1] stood at 13.8 µM; in data set [2] it was 11.8 µM; in data set [3], 3.88 µM; in data set [4] it was 5.4 µM; in [5], 6.08 µM; in [9] it was 119 µM. The inhibition in data set [10] was 32.4%.
In the case of `COc1cc(Oc2cccc(Nc3ccccc3)c2)cc(OC)c1CNCCc1ccc(F)cc1`, the IC50 in [1] came to 3.19 µM; in data set [2] it was 8.95 µM; in data set [3] it was 2.52 µM; in data set [4], 2.34 µM; in data set [5], 2.87 µM; in data set [9], 95 µM. For the same compound, the inhibition in data set [10] came to 40.5%.
